Results as given in ChEMBL document CHEMBL3526063, “Metabolism and pharmacokinetics of JM6 in mice: JM6 is not a prodrug for Ro-61-8048” (Drug Metab Dispos, 2012).
pIC50: −log10 of the molar value.

Legend:
Mus musculus [1] = experiment: Dose normalised Cmax in C57BL/6N mouse treated with JM6 (containing <0.4% Ro-61-8048) at 9.5 mg/kg, po and Ro-61-8048 at 0.05 mg/kg, po drugs administered via gavage by LC-MS/MS analysis; format: ADME, organism-based; settings: in vivo, in the assay text read “0.5 mg/kg” for “0.05 mg/kg”
How it was run: (§1)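 Male C57BL/6N mice were dosed by oral gavage at 10 mL/kg with a fine suspension in 10% hydroxypropyl-β-cyclodextrin in 50 mM phosphate buffer, pH 7. Plasma was taken at non-serial time points (n=3 per time point), extracted with 0.1% formic acid in acetonitrile containing diclofenac as internal standard, and quantified by UPLC-MS/MS. Composite non-compartmental parameters came from mean concentrations; AUClast by linear trapezoid, kel from at least three terminal points.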

[2] = Half life in C57BL/6N mouse treated with JM6 (containing <0.4% Ro-61-8048) at 9.5 mg/kg, po and Ro-61-8048 at 0.05 mg/kg, po drugs administered via gavage by LC-MS/MS analysis; format: ADME, organism-based; settings: in vivo, in the assay text read “0.5 mg/kg” for “0.05 mg/kg”; how it was run: as §1
[3] = AUC(infinity) in C57BL/6N mouse treated with JM6 (containing <0.4% Ro-61-8048) at 9 mg/kg, po and Ro-61-8048 at 1 mg/kg, po drugs administered via gavage by LC-MS/MS analysis; format: ADME, organism-based; design: dose 9 mg/kg, time infinity, route oral; settings: plasma; how it was run: as §1
Mus musculus [4] = experiment: Dose normalised AUC in C57BL/6N mouse treated with JM6 (containing <0.4% Ro-61-8048) at 9 mg/kg, po and Ro-61-8048 at 1 mg/kg, po drugs administered via gavage by LC-MS/MS analysis; format: ADME, organism-based; settings: in vivo; how it was run: as §1
[5] = Cmax in C57BL/6N mouse treated with JM6 (containing <0.4% Ro-61-8048) at 9 mg/kg, po and Ro-61-8048 at 1 mg/kg, po drugs administered via gavage by LC-MS/MS analysis; format: ADME, organism-based; design: dose 9 mg/kg, route oral; settings: in vivo; how it was run: as §1
Mus musculus [6] = experiment: Dose normalised Cmax in C57BL/6N mouse treated with JM6 (containing <0.4% Ro-61-8048) at 9 mg/kg, po and Ro-61-8048 at 1 mg/kg, po drugs administered via gavage by LC-MS/MS analysis; format: ADME, organism-based; settings: in vivo; how it was run: as §1
[7] = Tmax in C57BL/6N mouse treated with JM6 (containing <0.4% Ro-61-8048) at 9 mg/kg, po and Ro-61-8048 at 1 mg/kg, po drugs administered via gavage by LC-MS/MS analysis; format: ADME, organism-based; settings: in vivo
How it was run: (§2)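 Male C57BL/6N mice dosed by oral gavage (10 mL/kg) as fine suspensions in 10% hydroxypropyl-β-cyclodextrin in 50 mM phosphate buffer pH 7; dose formulations verified by LC-MS/MS. Plasma analysed by LC-MS/MS; composite non-compartmental parameters from mean concentrations (n=3 per time point), C0 set to zero. %F = dose-normalised po AUCinf over dose-normalised iv AUCinf, only within linear range.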

[8] = AUClast in C57BL/6N mouse treated with JM6 (containing <0.4% Ro-61-8048) at 10 mg/kg, po and Ro-61-8048 at 0.05 mg/kg, po drugs administered via gavage by LC-MS/MS analysis; format: ADME, organism-based; design: dose 10 mg/kg, time 0 - last, route oral; settings: plasma; how it was run: as §1
[9] = AUC(infinity) in C57BL/6N mouse treated with JM6 (containing <0.4% Ro-61-8048) at 10 mg/kg, po and Ro-61-8048 at 0.05 mg/kg, po drugs administered via gavage by LC-MS/MS analysis; format: ADME, organism-based; design: dose 10 mg/kg, route oral, time infinity; settings: plasma; how it was run: as §1
[10] = Half life in C57BL/6N mouse treated with JM6 (containing <0.4% Ro-61-8048) at 10 mg/kg, po and Ro-61-8048 at 0.05 mg/kg, po drugs administered via gavage by LC-MS/MS analysis; format: ADME, organism-based; settings: in vivo; how it was run: as §1
[11] = AUClast in C57BL/6N mouse treated with JM6 (containing <0.4% Ro-61-8048) at 25 mg/kg, po and Ro-61-8048 at 0.05 mg/kg, po drugs administered via gavage by LC-MS/MS analysis; format: ADME, organism-based; design: dose 25 mg/kg, route oral, time 0 - last; settings: plasma; how it was run: as §1
[12] = Tmax in C57BL/6N mouse treated with JM6 (containing <0.4% Ro-61-8048) at 25 mg/kg, po and Ro-61-8048 at 0.05 mg/kg, po drugs administered via gavage by LC-MS/MS analysis; format: ADME, organism-based; settings: in vivo; how it was run: as §2
[13] = Metabolic stability in rat plasma assessed as half life at 5 uM after 10 to 1440 mins by LC-MS/MS analysis; format: ADME, cell-free
[14] = Efflux ratio of permeability from basolateral to apical side over apical to basolateral side in MDCK2 cells at 10 uM after 1 hr by LC-MS/MS analysis; format: ADME, cell-based, Canis lupus familiaris, MDCK-II; settings: dog
How it was run: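 MDCKII wild-type and MDR1 cells grown on Transwells 3 days at 2×10^5 cells/well. Compound 10 μM in HBSS with 25 mM HEPES pH 7.4, added apical or basolateral in duplicate, 1 h at 37 °C. Lucifer Yellow monitored monolayer integrity; wells above 100 nm/s rejected. Both chambers sampled, LC-MS/MS; Papp A>B and B>A, ratio B>A:A>B.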

Mus musculus [15] = experiment: Dose normalised AUC in C57BL/6N mouse treated with JM6 (containing <0.4% Ro-61-8048) at 25 mg/kg, po and Ro-61-8048 at 0.05 mg/kg, po drugs administered via gavage by LC-MS/MS analysis; format: ADME, organism-based; settings: in vivo; how it was run: as §1
Mus musculus [16] = experiment: Dose normalised Cmax in C57BL/6N mouse treated with JM6 (containing <0.4% Ro-61-8048) at 25 mg/kg, po and Ro-61-8048 at 0.05 mg/kg, po drugs administered via gavage by LC-MS/MS analysis; format: ADME, organism-based; settings: in vivo; how it was run: as §1
Mus musculus [17] = experiment: Dose normalised AUC in C57BL/6N mouse treated with JM6 (containing <0.4% Ro-61-8048) at 50 mg/kg, po and Ro-61-8048 at 0.05 mg/kg, po drugs administered via gavage by LC-MS/MS analysis; format: ADME, organism-based; settings: in vivo; how it was run: as §1
Mus musculus [18] = experiment: Dose normalised Cmax in C57BL/6N mouse treated with JM6 (containing <0.4% Ro-61-8048) at 50 mg/kg, po and Ro-61-8048 at 0.05 mg/kg, po drugs administered via gavage by LC-MS/MS analysis; format: ADME, organism-based; settings: in vivo; how it was run: as §1
[19] = Metabolic stability in mouse plasma assessed as half life at 5 uM after 10 to 1440 mins by LC-MS/MS analysis; format: ADME, cell-free
[20] = molecular target: Kynurenine 3-monooxygenase (Homo sapiens, UniProt O15229); experiment: Inhibition of human KMO assessed as 3-hydroxykynurenine formation preincubated for 5 mins using 100 uM kynurenine as substrate by LC-MS/MS analysis
How it was run: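 Liver mitochondrial KMO preparation (mouse C57 BL/6J, rat Wistar, human) at 0.3 mg protein/mL in 100 mM potassium phosphate pH 7.4 with 200 µM NADPH, 0.4 U/mL G6PDH, 3 mM glucose 6-phosphate. Compound pre-incubated 5 min at 25°C, then 100 µM kynurenine added; 40 min (rodent) or 60 min (human). Stopped with TCA; 3-hydroxykynurenine by LC-MS/MS. IC50 from 8-point 3-fold dilutions (top 3 or 30 µM), triplicates, n≥2 runs.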

[21] = Hepatic extraction ratio in mouse Hepatocyte at 1 uM after 10 to 90 mins by LC-MS/MS analysis; format: ADME, cell-based; settings: hepatocytes, read-out: ERH

Sequence of Kynurenine 3-monooxygenase (O15229 whole entry): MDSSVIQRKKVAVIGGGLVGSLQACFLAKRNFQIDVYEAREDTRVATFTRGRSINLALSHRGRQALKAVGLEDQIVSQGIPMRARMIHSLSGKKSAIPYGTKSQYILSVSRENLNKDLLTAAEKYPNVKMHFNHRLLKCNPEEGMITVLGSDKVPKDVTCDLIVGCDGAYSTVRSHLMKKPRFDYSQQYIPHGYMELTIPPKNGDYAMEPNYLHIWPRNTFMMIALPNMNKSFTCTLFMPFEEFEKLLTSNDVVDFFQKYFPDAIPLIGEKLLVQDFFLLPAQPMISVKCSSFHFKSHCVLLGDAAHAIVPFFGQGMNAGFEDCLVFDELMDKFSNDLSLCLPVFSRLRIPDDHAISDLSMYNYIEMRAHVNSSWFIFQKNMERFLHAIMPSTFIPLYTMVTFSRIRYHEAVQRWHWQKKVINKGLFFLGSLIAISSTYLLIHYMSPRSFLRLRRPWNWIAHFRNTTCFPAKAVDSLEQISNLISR

SMILES: COc1ccc(S(=O)(=O)Nc2nc(-c3cccc([N+](=O)[O-])c3)cs2)cc1OC
- Cmax/dose (Mus musculus [1]): 18 µM
- half-life [2]: 414 min
- AUC(0-inf) [3]: 110 µM·h
- AUC/dose (Mus musculus [4]): 140000 nM·kg·h/mg
- Cmax [5]: 17 µM
- Cmax/dose (Mus musculus [6]): 21 µM
- Tmax [7]: 30 min
- AUC(0-t) [8]: 4.9 µM·h
- AUC(0-inf) [9]: 5.2 µM·h
- half-life [10]: 348 min
- AUC(0-t) [11]: 8.4 µM·h
- Tmax [12]: 2 h
- half-life at 5 µM [13]: > 1440 min
- efflux ratio at 1 h, 10 µM ([14]; MDCK): 0.8
- AUC/dose (Mus musculus [15]): 180000 nM·kg·h/mg
- Cmax/dose (Mus musculus [16]): 16 µM
- AUC/dose (Mus musculus [17]): 160000 nM·kg·h/mg
- Cmax/dose (Mus musculus [18]): 160 µM
- half-life at 5 µM [19]: > 1440 min
- pIC50 [20]: 6.77
- hepatic extraction ratio at 1 µM [21]: < 0.5

SMILES: COc1ccc(S(=O)(=O)Nc2nc(-c3cccc([N+](=O)[O-])c3)c(CN3CCCCC3)s2)cc1OC
- Cmax/dose (Mus musculus [1]): 0.15 µM
- half-life [2]: 54 min
- AUC(0-inf) [3]: 1.1 µM·h
- AUC/dose (Mus musculus [4]): 130 nM·kg·h/mg
- Cmax [5]: 1 µM
- Cmax/dose (Mus musculus [6]): 0.11 µM
- Tmax [7]: 30 min
- AUC(0-t) [8]: 1.3 µM·h
- AUC(0-inf) [9]: 1.3 µM·h
- half-life [10]: 42 min
- AUC(0-t) [11]: 4.8 µM·h
- Tmax [12]: 0.5 h
- half-life at 5 µM [13]: > 1440 min
- Ratio ([14]; mdck-ii, 1 h, 10 µM): 5.3
- AUC/dose (Mus musculus [15]): 190 nM·kg·h/mg
- Cmax/dose (Mus musculus [16]): 0.14 µM
- AUC/dose (Mus musculus [17]): 190 nM·kg·h/mg
- Cmax/dose (Mus musculus [18]): 0.19 µM
- half-life at 5 µM [19]: > 1440 min
- pIC50 [20]: 4.96
- hepatic extraction ratio at 1 µM [21]: 0.83
